ChEMBL document CHEMBL1127627, “Synthesis and antitumor activity of a new class of pyrazolo[4,3-e]pyrrolo[1,2-a][1,4]diazepinone analogues of pyrrolo[1,4][2,1-c]benzodiazepines” (J Med Chem, 1994)
Values joined by “and” are separate entries in the source; they are usually repeats but may differ in a detail not shown here. Identical values can stand only once.

Tests used:
L1210 [1] = experiment: Tested in vitro for inhibition after 48 hr exposure against murine leukemia cell line L1210/L-PAM resistant to melphalan (L-PAM) by experiment 2.; type: functional, cell-based; conditions: Mus musculus, L1210, 48 h
In short: (§1)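 L1210 murine leukemia cells and their melphalan-resistant L1210/L-PAM subline were used in growth-inhibition studies. IC50 is the concentration inhibiting growth by 50% after 48 h exposure, given as the mean of repeated experiments ± standard deviation.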

L1210 [2] = experiment: Tested in vitro for inhibition after 48 hr exposure against murine leukemia cell line L1210/L-PAM resistant to melphalan (L-PAM) by experiment 1.; type: functional, cell-based; conditions: Mus musculus, L1210, 48 h; in short: as §1
LoVo [3] = experiment: Tested in vitro for inhibition after 144 hr exposure against human colon carcinoma LoVo cell line; type: functional, cell-based
In short: (§2)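 LoVo human colon carcinoma cells and their doxorubicin-resistant LoVo/DX subline were used in growth-inhibition studies. IC50 is the concentration inhibiting growth by 50% after 144 h exposure to compound, reported as the mean of repeated experiments ± standard deviation.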

L1210 [4] = experiment: Tested in vitro for inhibition after 48 hr exposure against murine leukemia cell line L1210 by experiment 2; type: functional, cell-based; conditions: Mus musculus, L1210, 48 h; in short: as §1
L1210 [5] = experiment: Tested in vitro for inhibition after 48 hr exposure against murine leukemia cell line L1210 by experiment 1; type: functional, cell-based; conditions: Mus musculus, L1210, 48 h; in short: as §1
[6] = Resistance index as the ratio of IC50 against LoVo/Dx to that of LoVo.; type: functional
In short: (§3)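 Resistance index taken as IC50 in doxorubicin-resistant LoVo/DX human colon carcinoma cells over IC50 in parental LoVo cells. Each IC50 is the concentration giving 50% growth inhibition after 144 h exposure.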

LoVo [7] = experiment: Tested in vitro for inhibition after 144 hr against human colon carcinoma LoVo/DX cell line resistant to Doxorubicin (DX); type: functional, cell-based; in short: as §2
L1210 [8] = experiment: Tested in vitro for inhibition after 48 hr exposure against murine leukemia cell line L1210; type: functional, cell-based; conditions: Mus musculus, L1210, 48 h; in short: as §1
[9] = Resistance index as the ratio of IC50 against LoVo/Dx to that of LoVo; type: functional; in short: as §3
L1210 [10] = experiment: Tested in vitro for inhibition after 48 hr exposure against murine leukemia cell line L1210/L-PAM resistant to melphalan (L-PAM); type: functional, cell-based; conditions: Mus musculus, L1210, 48 h; in short: as §1
[11] = Resistance index as the ratio of IC50 against L1210/L-PAM to that of L1210 cell lines; type: functional
L1210 [12] = experiment: Tested in vitro for inhibition after 48 hr exposure against murine leukemia cell line L1210/L-PAM resistant to melphalan (L-PAM)by experiment 1.; type: functional, cell-based; conditions: Mus musculus, L1210, 48 h; in short: as §1
L1210 [13] = experiment: Tested in vitro for inhibition after 48 hr exposure against murine leukemia cell line L1210/L-PAM resistant to melphalan (L-PAM)by experiment 2.; type: functional, cell-based; conditions: Mus musculus, L1210, 48 h; in short: as §1
[14] = Resistance index as the ratio of IC50 against L1210/L-PAM to that of L1210 cell lines.; type: functional
In short: (§4)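 Resistance index computed as IC50 in melphalan-resistant L1210/L-PAM murine leukemia cells divided by IC50 in parental L1210 cells. Each IC50 is the concentration inhibiting growth by 50% after 48 h exposure, from growth-inhibition studies.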

L1210 [15] = experiment: tested in vitro for inhibition after 48 hr exposure against murine leukemia cell line L1210/L-PAM resistant to melphalan (L-PAM by experiment 2.; type: functional, cell-based; conditions: Mus musculus, L1210, 48 h; in short: as §1
L1210 [16] = experiment: tested in vitro for inhibition after 48 hr exposure against murine leukemia cell line L1210/L-PAM resistant to melphalan (L-PAM by experiment 1.; type: functional, cell-based; conditions: Mus musculus, L1210, 48 h; in short: as §1
[17] = Resistance index as the ratio of IC50 against LoVo/Dx to that of LoVo in experiment 1; type: functional; in short: as §3
[18] = Resistance index as the ratio of IC50 against L1210/L-PAM to that of L1210 cell lines in experiment 2.; type: functional; in short: as §4
L1210 [19] = experiment: Tested in vitro for inhibition after 48 hr exposure against murine leukemia cell line L1210/L-PAM resistant to melphalan (L-PAM) by experiment 1; type: functional, cell-based; conditions: Mus musculus, L1210, 48 h; in short: as §1
L1210 [20] = experiment: Tested in vitro for inhibition after 48 hr exposure against murine leukemia cell line L1210/L-PAM resistant to melphalan (L-PAM) by experiment 2; type: functional, cell-based; conditions: Mus musculus, L1210, 48 h; in short: as §1

Structure (SMILES) | IC50 (LoVo [3]) [µM] | IC50 (L1210 [4]) [µM] | IC50 (L1210 [5]) [µM] | IC50 (LoVo [7]) [µM] | IC50 (L1210 [8]) [µM] | RI [9] | other results
COC(=O)c1nn(C)c2c1N=C[C@@H]1CCCN1C2=O | 54 |  |  | 60 | 27 | 1.12 | 
C/C=C1/CC2C(OC)Nc3cc(OC)c(OC)cc3C(=O)N2C1 (stereo not drawn) | 0.009 |  |  | 0.004 | 0.012 | 0.5 | IC50 (L1210 [10]): 0.015 µM; RI [11]: 1.4
N[C@@H](Cc1ccc(N(CCCl)CCCl)cc1)C(=O)O | 4.09 |  |  | 4.9 | 15.3 | 1.18 | IC50 (L1210 [10]): 47 µM; RI [11]: 3.1
COc1cc2c(cc1O)N=C[C@@H]1CCCN1C2=O |  |  |  |  | 0.38 |  | 
COc1ccc(Cn2nc3c(c2C)N=C[C@@H]2CCCN2C3=O)cc1 | 48.4 | 11 | 19 | 32 |  |  | IC50 (L1210 [12]): 3 µM; IC50 (L1210 [13]): 6 µM; RI [6]: 0.7
Cc1nn(C)c2c1N=C[C@@H]1CCCN1C2=O | 42 |  |  | 39 | 22 | 0.9 | 
Cc1c2c(nn1Cc1ccc(Cl)cc1)C(=O)N1CCC[C@H]1C=N2 | 37 | 0.8 | 0.5 | 11 |  |  | IC50 (L1210 [1]): 0.27 µM; IC50 (L1210 [2]): 0.16 µM; RI [14]: 2.8 and 3.1; RI [6]: 0.3
COc1cccc2c1C(=O)c1c(O)c3c(c(O)c1C2=O)C[C@@](O)(C(=O)CO)C[C@@H]3O[C@H]1C[C@H](N)[C@H](O)[C@H](C)O1 [DOXORUBICIN] | 0.057 |  |  | 7.6 | 0.05 | 133 | IC50 (L1210 [10]): 0.06 µM
Cc1c2c(nn1Cc1ccccc1)C(=O)N1CCC[C@H]1C=N2 | 54 |  |  | 25 | 3 | 0.5 | 

The next lines start with results.

IC50 (LoVo [3]) [µM] | IC50 (L1210 [4]) [µM] | IC50 (L1210 [5]) [µM] | IC50 (LoVo [7]) [µM] | IC50 (L1210 [8]) [µM] | Structure (SMILES) | RI [9] | other results
40 | 5 | 4 | 6 |  | Cc1ccc(Cn2nc3c(c2C)N=C[C@@H]2CCCN2C3=O)cc1C |  | IC50 (L1210 [1]): 4 µM; IC50 (L1210 [2]): 8 µM; RI [6]: 0.2
27 |  |  | 32 | 8 | Cc1c2c(nn1C)C(=O)N1CCC[C@H]1C=N2 | 1.2 | 
46 |  |  | 38 | 20 | Cc1nn(Cc2ccccc2)c2c1N=C[C@@H]1CCCN1C2=O | 0.8 | 
> 215 | 69 | 40 | > 215 |  | CCn1nc(C)c2c1C(=O)N1CCC[C@H]1C=N2 |  | IC50 (L1210 [1]): 125 µM; IC50 (L1210 [2]): 101 µM; RI [14]: 2.5
30 |  |  | 8 | 12 | CC(C)c1c2c(nn1Cc1ccccc1)C(=O)N1CCC[C@H]1C=N2 | 0.2 | IC50 (L1210 [10]): 11 µM; RI [11]: 0.97
> 162 | 41 | 31 | > 162 |  | COC(=O)c1c2c(nn1C)C(=O)N1CCC[C@H]1C=N2 |  | IC50 (L1210 [15]): 62 µM; IC50 (L1210 [16]): 69 µM; RI [14]: 2.2 and 1.5
15 | 6 | 7 | 6 |  | CCn1nc2c(c1C)N=C[C@@H]1CCCN1C2=O |  | RI [17]: 0.4; RI [18]: 0.9 and 2; IC50 (L1210 [19]): 6 µM; IC50 (L1210 [20]): 13 µM
